Measurements collected from several papers.
Each line is one published result; the experiments were not run side by side.
Effect on: metabolic stability
Matrix: liver microsomes

Compound | system | setting | microsomal CLint
c1ccc(CCNc2nc(-c3ccccn3)nc3ccccc23)nc1 | mouse | – | 336 µL/min/mg
CCOC(=O)c1c(-c2cccc(Oc3ccccc3)c2)[nH]c2cc(OC)c(F)cc2c1=O | female CD-1 mouse | 19.8 µM, pH 7.4 | > 15 µL/min/mg
Oc1ccc(-c2nc(N3CCC(c4ccccn4)C3)c3ccccc3n2)cc1 (stereo not shown) | mouse | – | 388 µL/min/mg
O=C(C1CCSCC1)N1CC(=O)N2CCc3ccccc3[C@@H]2C1 | mouse | 0.1 µM, pH 7.4 | 324 µL/min/mg
N#CC1CCCN(c2nc(-c3ccccn3)nc3ccccc23)C1 (stereo not shown) | mouse | – | 93 µL/min/mg
CCOC(=O)C1=C(C)N/C(=C/c2cc(CC)n(-c3ccccc3C(F)(F)F)c2CC)C1=O | mouse | 1 µM | 143 µL/min/mg
Cc1cccc(N2CCN(c3nc(-c4ccccn4)nc4ccccc34)CC2)n1 | mouse | – | 513 µL/min/mg
CCOC(=O)c1c(-c2cccc(Cl)c2)[nH]c2cc(OC)c(F)cc2c1=O | female CD-1 mouse | 19.8 µM, pH 7.4 | < 4 µL/min/mg
CCN(CC)CCNC(=O)c1c(C)[nH]c(/C=C2\C(=O)Nc3ccc(F)cc32)c1C | mouse | 1 µM, pH 7.4 | 54 µL/min/mg
c1ccc(C2CCN(c3nc(-c4ccco4)nc4ccccc34)C2)nc1 (stereo not shown) | mouse | – | 539 µL/min/mg
CCCOc1cccc(-c2[nH]c3cc(OC)ccc3c(=O)c2C(=O)OCC)c1 | female CD-1 mouse | 19.8 µM, pH 7.4 | > 15 µL/min/mg
Cc1cc(Nc2ccc(C(F)(F)F)cc2)n2nc(C(F)(F)F)nc2n1 | mouse | 1 µM, pH 7.4 | < 10 µL/min/mg
O=C(Nc1ccnc(C(F)(F)F)c1)Nc1cccc2c1OC(F)(F)O2 | mouse | – | 92 µL/min/mg
Cc1cc(Nc2ccc(C(F)(F)F)cc2)c2ccccc2n1 | mouse | – | 98 µL/min/mg
Cc1cc(Nc2ccc(S(F)(F)(F)(F)F)cc2)n2nc(C(C)(F)F)nc2n1 | mouse | 1 µM, pH 7.4 | < 10 µL/min/mg
c1ccc(-c2nc(NCc3cccnc3)c3ccccc3n2)nc1 | mouse | – | 64 µL/min/mg
CCOc1ccc2ccc(=O)oc2c1 | mouse | 1 µM, pH 7.4 | 522 µL/min/mg
Cc1cc(Nc2ccc(S(F)(F)(F)(F)F)cc2)n2nc(C(F)(F)F)nc2n1 | mouse | 1 µM, pH 7.4 | < 10 µL/min/mg
O=C(Nc1ccc2c(c1)B(O)OC2)Nc1ccc(F)c(C(F)(F)F)c1 | mouse | – | 34 µL/min/mg
